Here are results for nine molecules from ChEMBL document CHEMBL4011658 (J Med Chem, 2017).

A word on the IC50: it is the point on the concentration scale where inhibition reaches its midpoint. Usually MFC stands for the smallest concentration meeting the test's criterion for killing the fungus. Usually MIC stands for the smallest concentration in the dilution series that meets the test's criterion for growth inhibition.

The test system of series [1] is Cryptococcus neoformans. Description: Antifungal activity against Cryptococcus neoformans ATCC 90113 after 70 to 74 hrs by alamar blue dye based CLSI method. The series is classed as functional. For orientation: The colour change of resazurin is a common sign of viable cells or microbes.
For series [2], the system named is SK-OV-3. Description: Cytotoxicity against human SKOV3 cells assessed as reduction in cell viability after 48 hrs by neutral red uptake assay. It is filed as cell-based. The following applies: sk-ov-3, 48 h. An outline of the steps:
(§1)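 Cells seeded at 25 000 per well and grown 24 h to confluence, then exposed to peptides up to 10 μg/mL for 48 h; viability by modified neutral red uptake; doxorubicin positive control, DMSO negative control.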

Series [3] deals with SK-MEL. Description: Cytotoxicity against human SK-MEL cells assessed as reduction in cell viability after 48 hrs by neutral red uptake assay. The series is classed as cell-based. An outline of the steps:
as §1

Series [4] concerns BT-549. Description: Cytotoxicity against human BT549 cells assessed as reduction in cell viability after 48 hrs by neutral red uptake assay. It is filed as cell-based. As to conditions: bt-549, 48 h. An outline of the steps:
as §1

Series [5] has as its system LLC-PK1. Description: Cytotoxicity against pig LLC-PK1 cells assessed as reduction in cell viability after 48 hrs by neutral red uptake assay. It is filed as cell-based, Sus scrofa. As to conditions: llc-pk1, 48 h. An outline of the steps: as §1
For series [6], the system named is Vero. Description: Cytotoxicity against African green monkey Vero cells assessed as reduction in cell viability after 48 hrs by neutral red uptake assay. The series is classed as cell-based. As to conditions: chlorocebus sabaeus. The gist of the method: as §1
Series [7] can be described thus: Selectivity index, ratio of cytotoxicity against human SKOV3 cells to IC50 for Cryptococcus neoformans ATCC 90113. The series is classed as toxicity, cell-based. As to conditions: read-out: Selectivity Index.
A short description of series [8]: Selectivity index, ratio of cytotoxicity against human SK-MEL cells to IC50 for Cryptococcus neoformans ATCC 90113. It is filed as toxicity, cell-based. As to conditions: read-out: Selectivity Index.
Series [9] can be described thus: Selectivity index, ratio of cytotoxicity against human BT549 cells to IC50 for Cryptococcus neoformans ATCC 90113. The series is classed as toxicity, cell-based. As to conditions: read-out: Selectivity Index.
Series [10] can be described thus: Selectivity index, ratio of cytotoxicity against pig LLC-PK1 cells to IC50 for Cryptococcus neoformans ATCC 90113. It is filed as toxicity, cell-based. The following applies: read-out: Selectivity Index.
Series [11] in a line: Selectivity index, ratio of cytotoxicity against African green monkey VERO cells to IC50 for Cryptococcus neoformans ATCC 90113. It is filed as toxicity, cell-based. As to conditions: read-out: Selectivity Index.
The test system of series [12] is Escherichia coli. Description: Antibacterial activity against Escherichia coli ATCC 35218 after 16 to 20 hrs by alamar blue dye based CLSI method. It is filed as functional.
The subject of series [13] is Candida. Description: Antifungal activity against Candida. It is filed as functional.
For series [14], the system named is Aspergillus. Description: Antifungal activity against Aspergillus. It is filed as functional.

In brackets after ≈: the same amount, converted by molar mass. Activity calls are given as the source filed them. Residues, ends and D or L forms follow the SMILES beside them.

With `COc1ccc(-c2nc(C[C@H](NC(=O)[C@H](Cc3c[nH]c4ccccc34)NC(=O)[C@@H](N)Cc3c[nH]c(-c4ccc(OC)cc4)n3)C(=O)NCc3ccccc3)c[nH]2)cc1`, the IC50 in series [1] was 7.2 µg/mL (≈ 9.23 µM). The molecule also returned an MFC in series [1] of over 20 µg/mL. This molecule also returned an MIC in series [1] of over 20 µg/mL. For the same molecule, the Activity in series [2], in series [3], in [4], in series [5] and in [6] was over 10 µg/mL in each case. The selectivity ratio in [7], in series [8], in [9], in series [10] and in [11] was over 1.4 each time. The outcome in [12], in series [13] and in series [14] was inactive.

`Cc1ccc(-c2nc(C[C@H](NC(=O)[C@H](Cc3c[nH]c4ccccc34)NC(=O)[C@@H](N)Cc3c[nH]c(-c4ccc(C)cc4)n3)C(=O)NCc3ccccc3)c[nH]2)cc1` showed an IC50 in series [1] of 5.56 µg/mL (≈ 7.43 µM). This molecule gave an MFC in series [1] of 10 µg/mL (≈ 13.4 µM). For the same molecule, the MIC in series [1] came out at 10 µg/mL (≈ 13.4 µM). For the same molecule, the Activity in series [2], in [3], in series [4], in [5] and in [6] was over 10 µg/mL each time. Moreover, the selectivity ratio in series [7], in series [8], in series [9], in series [10] and in [11] was over 1.8 in each case. The outcome in series [12], in [13] and in series [14] was inactive.

`COC(=O)[C@H](Cc1c[nH]cn1)NC(=O)[C@H](Cc1c[nH]c2ccccc12)NC(=O)[C@@H](N)Cc1c[nH]cn1` (H-His-Trp-His-OMe): the IC50 in [1] worked out at 9.81 µg/mL (≈ 19.9 µM). Moreover, the MFC in series [1] came to 20 µg/mL (≈ 40.6 µM). The same molecule showed an MIC in series [1] of 20 µg/mL (≈ 40.6 µM). Further, the Activity in series [2], in [3], in series [4], in series [5] and in [6] was over 10 µg/mL in each case. Moreover, the selectivity ratio in series [7], in series [8], in [9], in series [10] and in [11] was over 1 in each case. Besides, the outcome in series [12], in series [13] and in [14] was inactive.

In turn, `COC(=O)[C@H](Cc1c[nH]c(-c2ccc(C(C)(C)C)cc2)n1)NC(=O)[C@H](Cc1c[nH]c2ccccc12)NC(=O)[C@H](Cc1c[nH]c(-c2ccc(C(C)(C)C)cc2)n1)NC(=O)OC(C)(C)C` registered an IC50 in [1] of 1.27 µg/mL (≈ 1.48 µM). Moreover, in series [1], the MFC came out at 5 µg/mL (≈ 5.83 µM). This molecule also returned an MIC in [1] of 5 µg/mL (≈ 5.83 µM). Also, the Activity in series [2], in series [3], in [4], in series [5] and in [6] was over 10 µg/mL each time. Moreover, the selectivity ratio in series [7], in [8], in series [9], in series [10] and in series [11] was over 7.9 throughout. For the same molecule, the result in [12], in series [13] and in [14] was inactive.

As to `COC(=O)[C@H](Cc1c[nH]c(-c2ccccc2)n1)NC(=O)[C@H](Cc1c[nH]c2ccccc12)NC(=O)[C@@H](N)Cc1c[nH]c(-c2ccccc2)n1`, in [1], it took 3.71 µg/mL (≈ 5.75 µM) to reach half-maximal inhibition (IC50). The molecule further gave an MFC in [1] of 10 µg/mL (≈ 15.5 µM). In series [1], the MIC amounted to 10 µg/mL (≈ 15.5 µM). Also, the Activity in series [2], in [3], in [4], in [5] and in [6] was over 10 µg/mL each time. For the same molecule, the selectivity ratio in series [7], in [8], in series [9], in series [10] and in [11] was over 2.7 throughout. Also, the outcome in series [12], in series [13] and in [14] was inactive.

In [1], `CC(C)(C)OC(=O)N[C@@H](Cc1c[nH]c(-c2ccc(-c3ccccc3)cc2)n1)C(=O)N[C@@H](Cc1c[nH]c2ccccc12)C(=O)N[C@@H](Cc1c[nH]c(-c2ccc(-c3ccccc3)cc2)n1)C(=O)NCc1ccccc1` displayed a half-maximal inhibitory concentration (IC50) of over 20 µg/mL. The Activity in series [2], in series [3], in [4], in series [5] and in [6] was over 10 µg/mL in each case. For the same molecule, the result in series [12], in series [13] and in series [14] was inactive.

Consider `COC(=O)[C@H](Cc1c[nH]c(-c2ccc(-c3ccccc3)cc2)n1)NC(=O)[C@H](Cc1c[nH]c2ccccc12)NC(=O)[C@H](Cc1c[nH]c(-c2ccc(-c3ccccc3)cc2)n1)NC(=O)OC(C)(C)C`, for which the IC50 in series [1] was over 20 µg/mL. Moreover, the Activity in series [2], in series [3], in series [4], in series [5] and in [6] was over 10 µg/mL throughout. The outcome in [12], in series [13] and in series [14] was inactive.

In series [1], `CC(C)(C)OC(=O)N[C@@H](Cc1c[nH]c(-c2ccc(C(C)(C)C)cc2)n1)C(=O)N[C@@H](Cc1c[nH]c2ccccc12)C(=O)N[C@@H](Cc1c[nH]c(-c2ccc(C(C)(C)C)cc2)n1)C(=O)NCc1ccccc1` came in with an IC50 of over 20 µg/mL. The Activity in [2], in [3], in series [4], in series [5] and in [6] was over 10 µg/mL each time. Besides, the outcome in series [12], in series [13] and in series [14] was inactive.

Turning to `Cc1ccc(-c2nc(C[C@H](NC(=O)OC(C)(C)C)C(=O)N[C@@H](Cc3c[nH]c4ccccc34)C(=O)N[C@@H](Cc3c[nH]c(-c4ccc(C)cc4)n3)C(=O)NCc3ccccc3)c[nH]2)cc1`, in series [1], the 50% inhibitory concentration (IC50) came to 12.6 µg/mL (≈ 14.9 µM). In series [1], this molecule yielded an MFC of over 20 µg/mL. In series [1], this molecule displayed an MIC of over 20 µg/mL. In addition, the Activity in series [2], in [3], in series [4], in series [5] and in series [6] was over 10 µg/mL each time. The outcome in series [12], in [13] and in [14] was inactive.
